Experimental findings from ChEMBL document CHEMBL1153905, “Functionalized 3-benzylidene-indolin-2-ones: inducers of NAD(P)H-quinone oxidoreductase 1 (NQO1) with antiproliferative activity” (Bioorg Med Chem, 2009) are described below.

In data set [1] the target is T1, CYP1A1 (Mus musculus, UniProt P00184).
T1 sequence (P00184 whole entry): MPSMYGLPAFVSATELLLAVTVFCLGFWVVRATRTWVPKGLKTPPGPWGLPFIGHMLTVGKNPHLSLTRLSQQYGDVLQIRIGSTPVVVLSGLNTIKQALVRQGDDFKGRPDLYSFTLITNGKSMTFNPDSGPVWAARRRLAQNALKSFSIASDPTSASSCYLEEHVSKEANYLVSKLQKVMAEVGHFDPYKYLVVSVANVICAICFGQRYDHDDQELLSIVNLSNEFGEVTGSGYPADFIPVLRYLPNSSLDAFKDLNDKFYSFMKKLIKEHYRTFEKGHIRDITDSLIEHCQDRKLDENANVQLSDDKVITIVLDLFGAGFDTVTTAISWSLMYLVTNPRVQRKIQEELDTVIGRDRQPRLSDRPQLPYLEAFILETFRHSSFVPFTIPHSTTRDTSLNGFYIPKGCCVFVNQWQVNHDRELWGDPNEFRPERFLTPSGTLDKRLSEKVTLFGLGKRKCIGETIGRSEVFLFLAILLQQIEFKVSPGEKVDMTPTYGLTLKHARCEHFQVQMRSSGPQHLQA
The data set can be described thus: Induction of CYP1A1 activity in mouse Hepa-1c1c7 cells assessed as induction ratio at 2.5 uM after 48 hrs by EROD assay relative to control. The class given is ADME, cell-based. The procedure, abridged:
(§1)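 Hepa1c1c7 cells were seeded at 10,000 per well and grown 24 h. They were then exposed 48 h to compound (final DMSO 0.5% v/v) at about 4 × the NQO1 CD. After a PBS wash, cells got 5 µM 7-ethoxyresorufin plus 2 mM salicylamide in medium, 37 °C, 40 min. Resorufin was read at ex 530/em 590 nm, corrected for compound fluorescence. Ratio = (F treated − blank)/(F DMSO control − blank); mean ± SD, n = 3.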

A short description of data set [2]: Cytotoxicity against mouse Hepa-1c1c7 cells after 48 hrs by MTT assay. The class given is cell-based. The conditions noted are these: hepa-1c1c7, 48 h. The method in brief: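 Murine hepatoma cells in α-MEM with 10% heat- and charcoal-treated fetal calf serum, passages 6–17; MTT read-out as for the cancer lines but with 48 h compound exposure. Highest concentration tested 25 µM. IC50 from survival-versus-concentration curve; mean and SD, n = 3.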
A general note: Tetrazolium assays rely on reduction of a dye to a coloured formazan, in cell work by metabolically active cells.

Data set [3] has as its target NAD(P)H dehydrogenase [quinone] 1 (Mus musculus) (UniProt Q64669). The data set can be described thus: Induction of NQO1 activity in mouse Hepa-1c1c7 cells assessed as induction ratio at 2.5 uM after 48 hrs by MTT assay relative to control. The format is cell-based. The procedure, abridged:
(§2)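 Hepa1c1c7 cells, 10,000 per well, 24 h, were then treated 48 h (DMSO ≤0.5%). Digitonin/EDTA lysates were assayed for menadione-dependent MTT-formazan formation using a G6P/G6PDH NADPH-generating mix with FAD at pH 7.4. The reaction ran 5 min, was stopped with dicoumarol, and read at A590. Degree of induction = (A test − blank)/(A control − blank). Ratios were read off the induction–concentration plot at the EROD test concentration.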

Data set [4] shares this target. The data set can be described thus: Induction of NQO1 activity in mouse Hepa-1c1c7 cells assessed as induction ratio at 5 uM after 48 hrs by MTT assay relative to control. The format is cell-based. The procedure, abridged:
as §2

Data set [5] deals with T1, CYP1A1. The data set can be described thus: Induction of CYP1A1 activity in mouse Hepa-1c1c7 cells assessed as induction ratio at 5 uM after 48 hrs by EROD assay relative to control. The format is ADME, cell-based. The method in brief: as §1
In data set [6] the target is T1, CYP1A1. The data set can be described thus: Induction of CYP1A1 activity in mouse Hepa-1c1c7 cells assessed as induction ratio at 20 uM after 48 hrs by EROD assay relative to control. The format is ADME, cell-based. The procedure, abridged: as §1
In data set [7] the target is NAD(P)H dehydrogenase [quinone] 1 (Mus musculus) (UniProt Q64669). Put plainly: Induction of NQO1 activity in mouse Hepa-1c1c7 cells assessed as induction ratio at 20 uM after 48 hrs by MTT assay relative to control. The class given is cell-based. The procedure, abridged:
as §2

Data set [8] deals with T1, CYP1A1. The data set can be described thus: Induction of CYP1A1 activity in mouse Hepa-1c1c7 cells assessed as induction ratio at 7.5 uM after 48 hrs by EROD assay relative to control. The class given is ADME, cell-based. The procedure, abridged:
as §1

For data set [9], the target named is NAD(P)H dehydrogenase [quinone] 1 (Mus musculus) (UniProt Q64669). Put plainly: Induction of NQO1 activity in mouse Hepa-1c1c7 cells assessed as induction ratio at 7.5 uM after 48 hrs by MTT assay relative to control. The class given is cell-based. The procedure, abridged: as §2
Data set [10] shares this target. The data set can be described thus: Induction of NQO1 activity in mouse Hepa-1c1c7 cells assessed as induction ratio at 1 uM after 48 hrs by MTT assay relative to control. The class given is cell-based. The procedure, abridged:
as §2

The target of data set [11] is T1, CYP1A1. Put plainly: Induction of CYP1A1 activity in mouse Hepa-1c1c7 cells assessed as induction ratio at 1 uM after 48 hrs by EROD assay relative to control. The format is ADME, cell-based. The procedure, abridged: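 About 10,000 Hepa1c1c7 cells/well cultured 24 h, then compound (0.5% DMSO final) for 48 h, at roughly 4 × the concentration doubling NQO1 activity. After PBS wash, cells given 5 µM 7-ethoxyresorufin plus 2 mM salicylamide, 37 °C, 40 min; resorufin fluorescence ex 530/em 590 nm, corrected for compound fluorescence. Ratio = (treated − blank)/(DMSO control − blank); mean ± SD, n = 3.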

NAD(P)H dehydrogenase [quinone] 1 (Mus musculus), sequence (Q64669 whole entry): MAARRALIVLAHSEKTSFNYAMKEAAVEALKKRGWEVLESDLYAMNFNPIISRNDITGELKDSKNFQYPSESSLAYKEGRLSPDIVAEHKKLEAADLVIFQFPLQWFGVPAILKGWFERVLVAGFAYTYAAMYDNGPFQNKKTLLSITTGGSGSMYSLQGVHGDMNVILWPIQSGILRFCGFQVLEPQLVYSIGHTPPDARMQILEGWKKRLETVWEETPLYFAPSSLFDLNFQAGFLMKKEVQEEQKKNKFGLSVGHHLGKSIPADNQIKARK

As usually defined, the fold induction is the ratio of treated to control signal. What is called IC50 is the concentration needed to halve the response being measured. High values mean weaker potency in that assay, low ones greater potency in that assay. Regarding `O=C1Nc2ccccc2/C1=C\c1ccc(F)cc1Cl`, the fold induction at 48 h, 2.5 µM at CYP1A1 [1] was 1.2. In [2], the IC50 was > 25 µM. Further, the Ratio in data set [3] was found to be 3.52.

Regarding `COc1cccc(/C=C2/C(=O)N(C)c3ccccc32)c1`, in [2], the half-maximal inhibitory concentration (IC50) was > 25 µM. Also, the Ratio in data set [4] was determined as 4.78. Moreover, on CYP1A1 [5], the fold induction at 48 h, 5 µM was 1.18.

For the molecule `O=C1Nc2ccccc2/C1=C\c1ccc(Cl)cc1`, at CYP1A1 [1], the fold induction at 48 h, 2.5 µM amounted to 1.06. The same molecule had an IC50 in data set [2] of 6.7 µM. In [3], the Ratio was 3.67.

On to `COc1cccc(/C=C2\Nc3ccccc3C2=O)c1`, for which, in data set [2], half-maximal inhibition (IC50) was put at 21.2 µM. Besides, the Ratio in data set [4] is 3.88. Besides, at CYP1A1 [5], the fold induction at 48 h, 5 µM turned out to be 1.13.

Take `O=C1Nc2ccccc2/C1=C\c1ccccc1F`: in data set [2], the IC50 was > 25 µM. In addition, the Ratio in data set [4] stood at 6.8. Besides, the fold induction at 48 h, 5 µM on CYP1A1 [5] is 1.26.

For the molecule `O=C1Nc2ccccc2/C1=C\c1ccncc1`, the fold induction at 48 h, 20 µM at CYP1A1 [6] was 1.01. Also, the IC50 in data set [2] was > 25 µM. Moreover, the Ratio in [7] was determined as 2.08.

Consider `COc1ccc(/C=C2/C(=O)N(C)c3ccccc32)cc1O`, for which the IC50 in [2] amounted to 15.5 µM. In addition, the Ratio in [4] was determined as 2.64. The fold induction at 48 h, 5 µM at CYP1A1 [5] amounted to 1.08.

For the molecule `COc1ccc(/C=C2/C(=O)Nc3ccccc32)c(O)c1`, at CYP1A1 [1], the fold induction at 48 h, 2.5 µM was found to be 2.35. For the same molecule, in [2], the IC50 was > 25 µM. Further, the Ratio in data set [3] is 3.59.

`COc1ccc(/C=C2\Nc3ccccc3C2=O)cc1O`: the fold induction at 48 h, 7.5 µM at CYP1A1 [8] was 1.38. In addition, the IC50 in data set [2] was > 25 µM. In data set [9], the Ratio was determined as 4.21.

The molecule `COc1cc(/C=C2/C(=O)Nc3ccccc32)ccc1O` returned a 50% inhibitory concentration (IC50) in data set [2] of 14.6 µM. Moreover, in data set [4], the Ratio turned out to be 4. The fold induction at 48 h, 5 µM at CYP1A1 [5] came out at 1.32.

For the molecule `Cc1cccc(/C=C2/C(=O)Nc3ccccc32)c1`, the half-inhibitory concentration (IC50) in [2] was > 25 µM. In [10], the Ratio was determined as 4.04. Also, the fold induction at 48 h, 1 µM on CYP1A1 [11] was determined as 1.08.

`COc1ccccc1/C=C1/C(=O)Nc2ccccc21`: in data set [2], the half-inhibitory concentration (IC50) was > 25 µM. For the same molecule, in data set [10], the Ratio came to 4.03. Besides, at CYP1A1 [11], the fold induction at 48 h, 1 µM is 2.48.

Take `COc1cccc(CC2C(=O)Nc3ccccc32)c1` (stereo unspecified): at CYP1A1 [6], the fold induction at 48 h, 20 µM is 1.78. For the same molecule, the IC50 in data set [2] was > 25 µM. In addition, in data set [7], the Ratio was 2.23.

For `COc1ccc(/C=C2/C(=O)Nc3cc(Cl)ccc32)cc1O`, in data set [2], the 50% inhibitory concentration (IC50) is > 25 µM. For the same molecule, the Ratio in data set [10] worked out at 5.09. Further, the fold induction at 48 h, 1 µM on CYP1A1 [11] was 2.33.

On to `O=C1Nc2ccccc2/C1=C\c1cccc(O)c1`, for which, in data set [2], the IC50 was > 25 µM. In addition, the Ratio in data set [4] was found to be 3.94. Moreover, the fold induction at 48 h, 5 µM on CYP1A1 [5] amounted to 1.11.

Take `COc1ccc(/C=C2/C(=O)Nc3ccccc32)cc1`: in data set [2], the IC50 was > 25 µM. Moreover, the Ratio in [4] was 4.5. The fold induction at 48 h, 5 µM on CYP1A1 [5] came to 1.04.

As for `Cc1ccccc1/C=C1/C(=O)Nc2ccccc21`, in data set [2], the concentration for half-maximal inhibition (IC50) is > 25 µM. Moreover, in data set [4], the Ratio came to 4.45. On CYP1A1 [5], the fold induction at 48 h, 5 µM turned out to be 1.66.
